One may read the Ki as a dissociation constant, usually derived from enzyme kinetics or from competition with a known ligand. The term inhibition denotes how much of the control response was suppressed.

From ChEMBL document CHEMBL3758131, “Towards new 5-HT7 antagonists among arylsulfonamide derivatives of (aryloxy)ethyl-alkyl amines: Multiobjective based design, synthesis, and antidepressant and anxiolytic properties” (Eur J Med Chem, 2016) come the findings set out here.

For one data set, the species on record is Homo sapiens. Put plainly: Selectivity index ratio of Ki for human 5-HT1A receptor to Ki for human 5-HT7B.
Data set [1] addresses T1, 5-hydroxytryptamine receptor 7 (Homo sapiens, UniProt P34969). Put plainly: Displacement of [3H]-5-CT from human 5-HT7B receptor expressed in HEK293 cells after 1 hr. The format is cell-based. In a few lines: (§1)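 Competition binding on membranes from HEK293 cells stably expressing human 5-HT7b or 5-HT1A. Incubation 1 h, at 37 °C for 5-HT7b and at room temperature for 5-HT1A. Non-specific binding defined with 10 µM 5-HT.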
For orientation: In a radioligand displacement assay an active substance lowers the binding of a labelled ligand.

For data set [2], the target named is T2, 5-hydroxytryptamine receptor 1A (Homo sapiens, UniProt P08908).
T2 sequence (P08908 whole entry): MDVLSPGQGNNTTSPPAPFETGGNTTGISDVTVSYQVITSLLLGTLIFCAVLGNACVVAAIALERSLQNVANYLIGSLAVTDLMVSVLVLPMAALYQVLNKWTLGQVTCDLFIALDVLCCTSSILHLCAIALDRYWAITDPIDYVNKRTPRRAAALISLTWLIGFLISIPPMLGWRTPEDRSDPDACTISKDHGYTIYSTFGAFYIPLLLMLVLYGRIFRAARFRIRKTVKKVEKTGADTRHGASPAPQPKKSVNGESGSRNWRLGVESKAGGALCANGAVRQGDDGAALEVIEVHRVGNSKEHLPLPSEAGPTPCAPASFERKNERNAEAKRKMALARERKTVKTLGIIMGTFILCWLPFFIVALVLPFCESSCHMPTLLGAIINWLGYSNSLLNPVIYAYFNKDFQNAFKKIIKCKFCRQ
The experiment in a line: Displacement of [3H]-8-OH-DPAT from human 5-HT1A receptor expressed in HEK293 cells after 1 hr. Format: cell-based. A digest of the protocol: as §1

For data set [3], the target named is 5-hydroxytryptamine receptor 2A (Homo sapiens, UniProt P28223). Put plainly: Displacement of [3H]-Ketanserin from human 5-HT2A receptor expressed in HEK293 cells after 1 hr. The format is cell-based.
Sequence of 5-hydroxytryptamine receptor 2A (P28223 whole entry): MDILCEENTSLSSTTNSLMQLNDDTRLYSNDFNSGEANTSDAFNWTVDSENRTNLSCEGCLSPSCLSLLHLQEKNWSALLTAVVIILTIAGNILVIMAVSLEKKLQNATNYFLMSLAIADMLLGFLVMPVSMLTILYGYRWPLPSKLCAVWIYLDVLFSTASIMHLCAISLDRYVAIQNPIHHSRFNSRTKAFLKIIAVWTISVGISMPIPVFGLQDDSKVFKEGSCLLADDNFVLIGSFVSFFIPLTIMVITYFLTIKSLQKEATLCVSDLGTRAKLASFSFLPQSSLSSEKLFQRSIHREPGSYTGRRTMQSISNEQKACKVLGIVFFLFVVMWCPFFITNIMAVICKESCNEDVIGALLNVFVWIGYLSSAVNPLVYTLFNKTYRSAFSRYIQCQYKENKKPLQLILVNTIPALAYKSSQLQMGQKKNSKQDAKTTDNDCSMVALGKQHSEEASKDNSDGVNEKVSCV
Data set [4] addresses T1, 5-hydroxytryptamine receptor 7. Put plainly: Antagonist activity at human 5-HT7B receptor expressed in CHO cells assessed as inhibition of 5-CT induced cAMP production at 10^-7 M after 30 mins by TR-FRET assay. The format is functional, cell-based.
For data set [5] the target is unchanged. Put plainly: Antagonist activity at human 5-HT7B receptor expressed in […] cells assessed as inhibition of 5-CT induced cAMP production at 10^-6 M after 30 mins by TR-FRET assay. The format is functional, cell-based. A general note: Cyclic AMP is a second messenger, typically raised through Gs and lowered through Gi signalling.
For data set [6], the system named is Mus musculus. The experiment in a line: Toxicity in ip dosed C57BL/6J mouse assessed as effect on spontaneous locomotory activity at MED measured over 6 mins. To be noted: in vivo, 0.1 h. Format: organism-based. A digest of the protocol:
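Mice habituated 30 min in individual cages, then ambulation counted over a period matching each behavioural test: 6 min for the tail suspension test and 1 min 15 s for the four-plate test. Compounds given ip at the active doses.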

Data set [7] has as its system Mus musculus. Put plainly: Toxicity in ip dosed C57BL/6J mouse assessed as effect on spontaneous locomotory activity at MED measured over 1 min 15 secs. To be noted: in vivo. Format: organism-based.

T1 sequence (P34969 whole entry): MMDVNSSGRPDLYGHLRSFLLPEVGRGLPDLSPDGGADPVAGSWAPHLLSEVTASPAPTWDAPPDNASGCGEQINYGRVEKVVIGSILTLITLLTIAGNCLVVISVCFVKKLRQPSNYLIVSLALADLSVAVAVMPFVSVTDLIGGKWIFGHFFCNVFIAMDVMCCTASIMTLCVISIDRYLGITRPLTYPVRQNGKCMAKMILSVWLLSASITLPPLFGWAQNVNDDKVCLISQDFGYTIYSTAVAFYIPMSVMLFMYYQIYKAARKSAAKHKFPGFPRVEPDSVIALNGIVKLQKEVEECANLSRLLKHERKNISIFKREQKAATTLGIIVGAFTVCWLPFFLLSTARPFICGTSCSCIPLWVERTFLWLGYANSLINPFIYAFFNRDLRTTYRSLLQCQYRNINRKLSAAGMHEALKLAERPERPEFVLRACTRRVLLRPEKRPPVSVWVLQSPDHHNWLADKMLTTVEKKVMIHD

Consider `CC(C)c1ccccc1OCCN1CCC(NS(=O)(=O)c2cccnc2)CC1`, for which the Ratio Ki in the data set listed under Homo sapiens worked out at 5. Moreover, the figures for the Ki in data set [1] and in data set [2] were 72 nM and 371 nM, respectively.
On the same counts, the results for `CC(C)(C)c1ccccc1OCCN1CCC(NS(=O)(=O)c2cccc(Cl)c2)CC1` are 25, 74 nM and 1850 nM.
In the case of `O=S(=O)(NC1CC2CCC(C1)N2CCOc1cccc(-c2ccccc2)c1)c1ccc(F)cc1` (stereo not given), the Ratio Ki in the data set filed under Homo sapiens was found to be 12. Moreover, the Ki in data set [1] amounted to 14 nM; in data set [2], 170 nM.
Regarding `CC(C)c1cccc(OCCN2C3CCC2CC(NS(=O)(=O)c2ccc(F)c(F)c2)C3)c1` (stereo not given), in the data set filed under Homo sapiens, the Ratio Ki was determined as 11. Further, the Ki came to 9 nM in data set [1] and 99 nM in data set [2].
On the same counts, the results for `CC(C)c1ccccc1OCCN1CCC(NC(=O)Nc2ccc(F)cc2)CC1` are 1, 201 nM and 190 nM.
On the same counts, the results for `O=S(=O)(NC1CN(CCOc2ccccc2-c2ccccc2)C1)c1cccc(Cl)c1` are 1, 20 nM and 23 nM.
On the same counts, the results for `O=S(=O)(c1ccc(F)cc1)N1CC2CC1CN2CCOc1ccccc1-c1ccccc1` (stereo not given) are 4, 292 nM and 1070 nM.
On to `CC(C)c1ccccc1OCCN1CC2CC1CN2S(=O)(=O)c1ccc(F)cc1` (stereo not given), for which the Ratio Ki in the data set filed under Homo sapiens amounted to 2. Moreover, the values for the Ki in data set [1] and in data set [2] were 162 nM and 260 nM, respectively.
Take `Cc1ccccc1OCCN1CCC(NS(=O)(=O)c2ccc(F)cc2)CC1`: the Ki was found to be 163 nM in data set [1] and 745 nM in data set [2].
Consider `O=C(Nc1cccc(Cl)c1)NC1CCN(CCOc2ccccc2-c2ccccc2)CC1`, for which, in the data set filed under Homo sapiens, the Ratio Ki was 4. The Ki in data set [1] came to 198 nM; in data set [2] it was 718 nM.
In data set [3], `CC(C)c1ccccc1OCCN1CCC(NS(=O)(=O)c2cccc(F)c2)CC1` showed an inhibitory constant (Ki) of 178 nM. The inhibition in data set [4] was determined as 70%; in data set [5], 99%.
As to `CC(C)c1cccc(OCCN2C3CCC2CC(NS(=O)(=O)c2cccc(Cl)c2)C3)c1` (stereo not given), the Ratio Ki in the data set filed under Homo sapiens came to 52. The Ki in data set [1] was determined as 4 nM; in data set [2], 206 nM.
On the same counts, the results for `Cn1cc(S(=O)(=O)NC2CCN(CCOc3ccccc3C(C)(C)C)CC2)cn1` are 66, 84 nM and 5550 nM.
With `CC(C)c1cccc(OCCN2C3CCC2CC(NS(=O)(=O)c2cnn(C)c2)C3)c1` (stereo not given), the Ratio Ki in the data set filed under Homo sapiens worked out at 6. The Ki in data set [1] amounted to 70 nM; in data set [2], 431 nM.
On the same counts, the results for `CC(C)c1cccc(OCCN2C3CCC2CC(NS(=O)(=O)c2cc(F)ccc2F)C3)c1` (stereo not given) are 13, 4 nM and 51 nM.
As to `CC(C)c1ccccc1OCCN1CCC(NC(=O)c2ccc(F)cc2)CC1`, the Ratio Ki in the data set listed under Homo sapiens was 1. The Ki turned out to be 285 nM in data set [1] and 199 nM in data set [2].
On to `CC(C)c1ccccc1OCCN1CCC(NS(=O)(=O)c2ccc(N)cc2)CC1`, for which the Ratio Ki in the data set listed under Homo sapiens came out at 13. Moreover, the Ki in data set [1] was 39 nM; in data set [2], 502 nM.
The corresponding values for `O=S(=O)(NC1CC2CCC(C1)N2CCOc1cccc(-c2ccccc2)c1)c1cccc(F)c1` (stereo not given) are 10, 12 nM and 123 nM.
On the same counts, the results for `O=C(NC1CCN(CCOc2ccccc2-c2ccccc2)CC1)c1cccc(Cl)c1` are 1, 197 nM and 148 nM.
On the same counts, the results for `O=S(=O)(NC1CCN(CCOc2ccccc2C2CCCC2)CC1)c1ccc(F)cc1` are 23, 16 nM and 373 nM.
On to `O=S(=O)(NC1CCN(CCOc2ccccc2)CC1)c1ccc(F)cc1`, for which the Ki in data set [1] stood at 855 nM; in data set [2], 1760 nM.
As for `CC(C)c1ccccc1OCCN1CC2CC1CN2S(=O)(=O)c1cccc(Cl)c1` (stereo not given), the Ratio Ki in the data set listed under Homo sapiens was determined as 2. The results for the Ki in data set [1] and in data set [2] were 168 nM and 393 nM, respectively.
For the molecule `O=S(=O)(NC1CCN(CCOc2ccccc2-c2ccccc2)CC1)c1cccnc1`, in the data set filed under Homo sapiens, the Ratio Ki is 10. Also, the values for the Ki in data set [1] and in data set [2] were 53 nM and 536 nM, respectively.
Regarding `CN1C(=O)CN=C(c2ccccc2)c2cc(Cl)ccc21` [DIAZEPAM], the Activity result in the data set with Mus musculus [6] and in the data set on Mus musculus [7] was “Non-toxic” throughout.
Turning to `Nc1ccc(S(=O)(=O)NC2CCN(CCOc3ccccc3-c3ccccc3)CC2)cc1`, in the data set listed under Homo sapiens, the Ratio Ki worked out at 16. Besides, the Ki in data set [1] came to 26 nM; in data set [2] it was 407 nM.
On the same counts, the results for `O=S(=O)(NC1CC2CCC(C1)N2CCOc1cccc(-c2ccccc2)c1)c1ccc(F)c(F)c1` (stereo not given) are 4, 20 nM and 74 nM.
The corresponding values for `Cn1cc(S(=O)(=O)NC2CN(CCOc3ccccc3-c3ccccc3)C2)cn1` are 1, 40 nM and 46 nM.
`CC(C)c1cccc(C(C)C)c1OCCN1CCC(NS(=O)(=O)c2ccc(F)cc2)CC1`: the Ki was determined as 1920 nM in data set [1] and 6150 nM in data set [2].
Consider `CC(C)(C)c1ccccc1OCCN1CCC(NS(=O)(=O)c2ccc(F)cc2)CC1`, for which the Ratio Ki in the data set listed under Homo sapiens is 85. Also, the Ki in data set [1] was 54 nM; in data set [2], 4570 nM.
Consider `COc1ccccc1OCCN1CCC(NS(=O)(=O)c2ccc(F)cc2)CC1`, for which the Ki in data set [1] came to 344 nM; in data set [2], 463 nM.
`CC(C)c1ccccc1OCCN1CC(NS(=O)(=O)c2cccc(F)c2)C1` returned a Ki in data set [2] of 28 nM.
`CC(C)Oc1ccccc1OCCN1CCC(NS(=O)(=O)c2ccc(F)cc2)CC1`: the Ki in data set [1] stood at 27 nM; in data set [2], 197 nM.
For the molecule `O=S(=O)(NC1CCN(CCOc2ccccc2C2CCCC2)CC1)c1cccc(Cl)c1`, in the data set listed under Homo sapiens, the Ratio Ki was determined as 33. Also, the Ki was 17 nM in data set [1] and 556 nM in data set [2].
The corresponding values for `O=S(=O)(c1cccc(Cl)c1)N1CC2CC1CN2CCOc1ccccc1-c1ccccc1` (stereo not given) are 8, 319 nM and 2670 nM.
Take `CC(C)c1ccccc1OCCN1CCC(NC(=O)Nc2cccc(Cl)c2)CC1`: the Ratio Ki in the data set filed under Homo sapiens was found to be 2. In addition, the Ki in data set [1] turned out to be 264 nM; in data set [2], 591 nM.
Regarding `CC(C)c1ccccc1OCCN1CC(NS(=O)(=O)c2ccc(F)cc2)C1`, the Ratio Ki in the data set listed under Homo sapiens was 6. The figures for the Ki in data set [1] and in data set [2] were 7 nM and 45 nM, respectively.
